High-throughput results as filed in PubChem.
E coli WT exp: growth inhibitors of wild-type E. coli, primary screen, strain BW25113, expanded library, OD600. OD600 absorbance. growth inhibition, % at 100 µM. hit rate 0.15% among 98,000. AID 710, 2007;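 active = growth inhibition above about 50% at one test dose, limit read from the data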;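 note: growth measured after 20 h incubation at 37 °C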
tolC growth inh: growth inhibitors of E. coli tolC mutant, primary screen, strain BW25113 ΔtolC::kan, 384-well; OD615; growth inhibition, % at 10 µM (by protocol); hit rate 2.2% among 65,000;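 active = growth inhibition at or above a cutoff equal to the mean over every tested compound plus 3 SD, cut at about 60% in these data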;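 note: growth measured after 20 h incubation at 37 °C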
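Doses: one dose of 10 µM final / Material: E. coli BW25113 ΔtolC::kan, tolC deletion mutant strain / Buffer or medium: LB with kanamycin 50 µg/mL / Evaluation: percent growth inhibition / Detection: optical density read at 615 nm / Incubation: 37 °C, 20 h exposure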
CYP2C19 activ: human CYP2C19 activators, primary screen, biochemical, luminescence. Cytochrome P450 2C19 (Homo sapiens), P33261. recombinant CYP2C19, luciferin-H EGE luminescence; hits give high values; 0 = fully inhibited enzyme, 1 = untreated enzyme. activation factor at 5 µM. 96,000 tested, under 10 active;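 active = activation factor of at least 2 at 5 µM in the primary screen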
Target sequence (P33261 whole entry, looked up): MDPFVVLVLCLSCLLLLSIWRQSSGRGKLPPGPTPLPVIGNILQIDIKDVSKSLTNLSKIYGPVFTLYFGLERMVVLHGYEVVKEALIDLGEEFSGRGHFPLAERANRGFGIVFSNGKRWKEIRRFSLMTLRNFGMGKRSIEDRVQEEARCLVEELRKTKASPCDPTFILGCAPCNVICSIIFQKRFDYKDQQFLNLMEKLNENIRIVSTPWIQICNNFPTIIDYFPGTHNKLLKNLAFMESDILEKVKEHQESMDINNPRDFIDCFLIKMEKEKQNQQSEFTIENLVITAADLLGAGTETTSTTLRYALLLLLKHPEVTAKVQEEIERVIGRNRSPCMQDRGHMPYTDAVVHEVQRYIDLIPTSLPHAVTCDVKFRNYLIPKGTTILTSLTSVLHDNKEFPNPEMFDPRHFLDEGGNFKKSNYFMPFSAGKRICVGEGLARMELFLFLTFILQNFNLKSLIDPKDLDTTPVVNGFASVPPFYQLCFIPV
CYP2C9 activ: human CYP2C9 activators, primary screen, biochemical, luminescence | recombinant CYP2C9, luciferin-H conversion; hits give high values; factor 1 = untreated enzyme, 0 = blocked | hit rate 1.4% among 96,000 | Cytochrome P450 2C9 (Homo sapiens), P11712 | activation factor at 5 µM;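 active = activation factor of 2 or more for CYP2C9 at a 5 µM dose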
CYP2C9 inhib: blockers of cytochrome P450 2C9 activity – biochemical, luminescence, ADME assay, primary screen | P11712 | CYP2C9 Supersomes, luciferin-H conversion | hit rate 20% among 96,000 | AID 777, 2007 | inhibition, % at 5 µM;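 active = blocking of liver enzyme CYP2C9 beyond about 50% at 5 µM, limit read from the data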
CYP2C19 inhib: blockers of cytochrome P450 2C19 activity – biochemical, luminescence, ADME assay, primary screen | inhibition, % at 5 µM | hit rate 21% among 96,000 | CYP2C19 Supersomes, luciferin-H EGE luminescence, 30 min | P33261 | AID 778, 2007;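 active = CYP2C19 inhibition above a set limit at 5 µM in the primary screen, cut at about 50% in these data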
Numbers stand for hits; – = inactive; · = not tested or not shown. Only some compounds are listed: those with a hit (about 29% of all), similar ones and a draw of the others.

SMILES	E coli WT exp	tolC growth inh	CYP2C19 activ	CYP2C9 activ	CYP2C9 inhib	CYP2C19 inhib
CN(CC(=O)NCc1ccc(Cl)cc1)S(=O)(=O)c1cccc2nsnc12	–	–	–	–	–	82
O=C1CC(c2c[nH]c3ccccc23)C(=O)N1 (stereo not given)	–	–	–	–	–	–
CCOc1ccc(C=O)cc1CN1CCCCC1	–	·	–	–	–	–
CCC(OC(=O)CC1Sc2ccccc2NC1=O)C(=O)NCC1CCCO1 (stereo not given)	–	–	–	–	–	–
CCCCN(C)C(=O)CS(=O)(=O)Cc1nc(-c2cccc(OC)c2)oc1C	–	–	–	–	–	–
CCCCOC(=O)C(C#N)c1nc2ccccc2nc1N1CCN(Cc2ccc3c(c2)OCO3)CC1 (stereo not given)	–	–	–	–	92	65
NS(=O)(=O)c1cccn1-c1ncc(C(F)(F)F)cc1Cl	–	·	–	–	–	–
COc1ccc(-n2cc(C(=O)c3cc4ccccc4oc3=O)c(C(C)=O)n2)cc1	–	·	–	–	–	–
COc1ccc(-c2nc(SC)n(C)c(=O)c2C#N)cc1OC	–	–	–	–	95	–
COc1ccc(CCNC(=O)COC(=O)c2ccc(Br)o2)cc1OC	–	·	–	–	80	71
CCOCCn1c(-c2ccc(OC)cc2)nc2ccccc21	–	–	–	–	–	–
CC1(C(=O)NCc2cccnc2)CCC(=O)N1Cc1cccs1 (stereo not given)	–	–	–	–	–	52
CCOC(=O)CC1=C(C(=O)OCC)C(c2ccncc2)C(C#N)=C(N)O1 (stereo not given)	–	–	–	–	59	79
COc1ccc(S(=O)(=O)N2CCN(C)CC2)c2ccccc12	–	–	–	–	–	–
Cc1cc(C)c(S(=O)(=O)N2CCN(c3ccc([N+](=O)[O-])c(NCC4CCCO4)c3)CC2)c(C)c1 (stereo not given)	–	·	–	–	56	–
CCOCCn1c(CCCO)nc2ccccc21	–	–	–	–	–	–
O=C(Nc1nnc(-c2ccccc2)o1)c1ccc(Cl)cc1	–	99	–	–	–	–
COc1ccccc1/C=C/C=N/N1CCN(Cc2ccc(Cl)cc2)CC1	–	·	–	–	–	52
CCc1ccc2[nH]c(=O)c(CN(Cc3ccc4c(c3)OCO4)C(=O)c3ccco3)cc2c1	–	–	–	–	–	–
O=C1C2ON(c3ccccc3)C(c3ccncc3)C2C(=O)N1c1ccc(Br)cc1 (stereo not given)	–	–	–	–	99	100
CCOC(=O)c1c(C)oc2ccc(OCC(N)=O)cc12	–	–	–	–	–	–
COc1ccc(-c2nn3c(C4CCCCC4)nnc3s2)cc1OC	–	–	–	–	64	74
CC1CC(C)CN(c2nc3c(c(=O)n(C)c(=O)n3C)n2CCSc2nc3ccccc3o2)C1 (stereo not given)	·	–	·	·	·	·
Cc1ccccc1OCC(=O)Nc1ccccc1N1CCCCC1	–	–	–	–	–	–
N#CC(c1nc2ccccc2nc1N1CCCCC1)S(=O)(=O)c1ccc(Cl)cc1 (stereo not given)	·	89	–	–	–	–
SMILES	E coli WT exp	tolC growth inh	CYP2C19 activ	CYP2C9 activ	CYP2C9 inhib	CYP2C19 inhib
CCCNC(=S)N1CCC(NC(=O)C2CCCCC2)CC1	–	·	–	–	–	–
CCCNC(=O)COC(=O)c1ccc(Cl)c(S(=O)(=O)N2CCCC2)c1	–	·	–	–	–	–
CCOC(=O)c1c(C)[nH]c(C)c1C(=O)COC(=O)[C@@H]1CCCN1S(=O)(=O)c1ccc(Cl)cc1	–	·	–	–	80	93
COc1cc(C)c(CNc2ccc(OC)c(OC)c2)cc1C	–	–	–	–	–	97
O=C(CC12CC3CC(CC(C3)C1)C2)NCc1ccncc1	–	·	–	–	88	99
CCC(C)NC(=O)CSc1nc(-c2cccs2)cc(C(F)(F)F)n1 (stereo not given)	–	·	–	–	88	97
CCCNC(=O)CN1C(=O)NC2(CCCc3cc(OC)ccc32)C1=O (stereo not given)	–	·	–	–	–	–
O=C(CSCc1cnn(-c2ccccc2)c1-n1cccc1)NCc1cccs1	–	–	–	–	81	53
Cc1cccc(CSC2=NCCN2C(=O)c2ccco2)c1	–	–	–	–	–	–
CC12CCC(=O)N1c1c(sc3nc(N4CCOCC4)c4c(c13)CCCC4)C(=O)N2 (stereo not given)	–	–	–	–	68.4	–
CN(CCCC(=O)Nc1ccncc1)S(=O)(=O)c1ccc(Cl)cc1	–	–	–	–	99	98
CN(CC(=O)Nc1ccc(F)c(F)c1)S(=O)(=O)c1cccc2nsnc12	–	–	–	–	70	–
CCN(CC)c1nc2ccccc2nc1-n1nc(C)cc1C	–	·	–	–	–	–
CCOC(=O)N1CCN(S(=O)(=O)c2ccc(C(=O)Nc3sc4c(c3C#N)CCC4)cc2)CC1	–	–	–	–	74.7	–
Cc1nn(C)c(C)c1S(=O)(=O)N(CC(=O)Nc1ccccn1)c1ccc(C(C)C)cc1	–	–	·	·	·	·
Nc1nc(Cl)cc(N2CCC(c3cc(-c4ccc(Cl)cc4Cl)n[nH]3)CC2)n1	–	·	–	–	–	–
Nn1c(SCC(=O)N2CCN(S(=O)(=O)c3ccccc3)CC2)nnc1-c1cccs1	–	·	–	–	–	–
CCc1nnc(NC(=O)CSc2ncnc3c2cnn3-c2ccc(OC)cc2)s1	–	·	–	–	–	–
C=CCn1c(SCC(=O)Nc2ccccc2C)nnc1-c1ccncc1	–	–	–	–	–	74
COc1ccccc1CC1(C)NC(=O)N(CC(=O)N2CCc3ccccc3C2)C1=O (stereo not given)	–	–	–	–	70	–
CCN1CCN(Cc2cc(=O)oc3ccc(Cl)cc23)CC1	–	–	–	–	–	–
Cc1cccc(NC(=O)CSc2nnc(-c3ccc(S(=O)(=O)N4CCOCC4)cc3)n2C)c1	–	–	–	–	51.6	99.4
CCn1ccnc1C(O)c1cccc(OC)c1OC (stereo not given)	–	–	–	–	–	–
COc1ccc(S(=O)(=O)C(C#N)c2nc3ccccc3nc2N2CCC(C)CC2)cc1 (stereo not given)	·	–	–	–	–	–
CS(=O)(=O)c1ccc(Cl)c(S(=O)(=O)NCc2ccccc2)c1	–	–	–	–	–	–
O=c1[nH]c(=O)n(Cc2ccccc2)c2c1C(C(F)(F)F)(C(F)(F)F)N=C(c1ccco1)N2	–	·	–	–	–	–
